# proKLK7 act = activates the human kallikrein-7 zymogen; P49862; purified proKLK7, EDANS-DABCYL substrate fluorescence; 100% is mature enzyme control, 0% vehicle; activation, % at 7 µM; 370,000 compounds, 0.9% hits; AID 652039;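 active means activation above the mean of all tested compounds plus 3 SD, computed per campaign excluding outliers beyond control limits, cut at about 13% in these data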
# Tn7 DDE FP = DD(E)-Tn7 binding inhibition, primary FP screen; P02675; FP displacement of FITC-Tn7 peptide from fibrin DD(E); 0% = median of compound wells per plate; inhibition, % at 8.3 µM; 370,000 compounds, 0.13% hits; AID 720508;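 active means inhibition above the mean of compounds falling within the control limits plus 3 SD of them, cut at about 14% in these data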;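 further: 0% = plate median of compound wells and 100% = 10 µM Aha-Tn7 peptide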
#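 system = human fibrin DD(E) protein | quantity = DD(E) 2 µM final | medium = Tris/NaCl/CaCl2 buffer, pH 7.8 | also added = labelled Tn7 tracer, 0.1 µM | compound dosing = single point at 8.3 µM | timing = compound with protein 10 min, then 3 h after probe, room temperature | signal = FP measurement | benchmarks = Aha-Tn7 high control | repeats = one replicate per compound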
# PLCb3 inh = PLC-beta3 (human) inhibition, primary screen; Purified PLC-beta3, fluorogenic substrate, fluorescence; Q01970; AID 720704; 370,000 compounds, 0.18% hits; inhibition, % at 12.2 µM; in the data active means inhibition above about 11%;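 further: 0% = median of compound wells on plate and 100% = full blocker control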
# CendR NRP1 mod = NRP-1/CendR interaction modulation. O14786. FAM-RPARPAR peptide binding to NRP-1, fluorescence polarization. inhibition, % at 25 µM. 360,000 compounds, 0.85% hits. AID 602438;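 active means inhibition or corrected inhibition above about 18%, plus a signal ratio from 0.5 to 1.5, limit read from the data, passing the limit was not always enough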
# Target sequence (O14786 whole entry, looked up): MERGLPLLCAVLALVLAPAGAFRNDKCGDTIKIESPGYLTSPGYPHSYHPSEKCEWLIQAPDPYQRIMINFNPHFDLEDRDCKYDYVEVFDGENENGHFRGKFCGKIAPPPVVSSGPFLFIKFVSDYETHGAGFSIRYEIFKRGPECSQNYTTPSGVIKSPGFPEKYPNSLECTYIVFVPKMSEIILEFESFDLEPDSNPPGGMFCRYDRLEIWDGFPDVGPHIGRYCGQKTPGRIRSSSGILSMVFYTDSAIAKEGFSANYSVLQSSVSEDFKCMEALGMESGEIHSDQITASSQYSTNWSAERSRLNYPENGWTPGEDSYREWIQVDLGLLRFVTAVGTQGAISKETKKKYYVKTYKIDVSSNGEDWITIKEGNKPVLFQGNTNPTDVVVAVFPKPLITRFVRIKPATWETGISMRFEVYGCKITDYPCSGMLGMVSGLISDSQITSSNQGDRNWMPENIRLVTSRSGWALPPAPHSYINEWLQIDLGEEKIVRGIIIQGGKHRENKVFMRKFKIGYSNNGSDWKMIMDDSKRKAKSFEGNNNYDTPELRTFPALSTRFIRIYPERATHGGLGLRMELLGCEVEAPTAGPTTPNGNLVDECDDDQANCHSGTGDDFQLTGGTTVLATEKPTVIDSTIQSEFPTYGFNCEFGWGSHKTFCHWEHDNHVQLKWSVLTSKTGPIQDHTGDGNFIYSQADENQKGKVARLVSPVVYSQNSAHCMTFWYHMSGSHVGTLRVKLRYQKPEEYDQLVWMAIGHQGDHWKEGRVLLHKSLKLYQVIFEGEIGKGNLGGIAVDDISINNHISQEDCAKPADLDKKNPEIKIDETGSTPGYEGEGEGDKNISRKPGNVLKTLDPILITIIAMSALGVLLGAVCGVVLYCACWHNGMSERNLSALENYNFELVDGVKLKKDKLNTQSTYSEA
# PLC-gamma1 inh = PLC-gamma1 (human) inhibition, primary screen | P19174 | purified PLC-gamma1, fluorogenic substrate, fluorescence | inhibition, % at 12.2 µM | 370,000 compounds, 0.84% hits; in the data active means inhibition above about 9.5%
# DDE Tn6 FP inh = disrupts Tn6 cyclic peptide binding to fibrin D-Dimer-E complex; P02675; Fibrin DD(E) TRITC-Tn6 fluorescence polarization displacement; inhibition, % at 8.3 µM; 370,000 compounds, 0.21% hits; AID 720509;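 active means inhibition above a per-campaign cutoff: mean of compounds within control limits plus 3 SD, cut at about 15% in these data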;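 further: 0% = median of all compound wells on the plate and 100% = blocking peptide control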
# KLK7 act conf = proKLK7 activation, confirmation; shares compounds with proKLK7 act; purified proKLK7, EDANS-DABCYL substrate fluorescence; scaled: vehicle 0, mature enzyme 100; activation, % at 7 µM; 3,200 compounds, 68% hits; AID 686949;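 active means activation, as change over the incubation, above the mean of all tested compounds plus 3 SD, cut at about 13% in these data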
# EDANS-DABCYL int = counter-screen for kallikrein-7 activators: EDANS-DABCYL optical interference; shares compounds with proKLK7 act; 3,200 compounds, 80% hits; EDANS-DABCYL substrate fluorescence interference, no enzyme, 4 h; solvent 0%, active enzyme control 100%; AID 686952; activation, % at 7 µM;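 active means activation above the all-compound mean plus 3 SD, ignoring values outside control-based bounds, cut at about 4.8% in these data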;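 further: value is the 4 h activation minus the activation read at time zero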
# K7 EDANS ctr = counter-screen for kallikrein-7 activators: EDANS-DABCYL interference, dose response. shares compounds with proKLK7 act. EDANS-DABCYL peptide fluorescence interference, no enzyme. EC50, µM. 250 compounds, 20% hits. AID 720493;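 active means compounds that raise the fluorescence signal in this interference counterscreen, with EC50 at or below 10 µM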;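 further: intact quenched peptide substrate alone read at 355 nm excitation and 520 nm emission; signal is fluorescence gain from T0 to T4 after four hours at room temperature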
# Active calls of the source: *; i = inactive; · = no result shown. Only some compounds are listed: those with a hit (about 3% of all), similar ones and a draw of the others.
SMILES,proKLK7 act,Tn7 DDE FP,PLCb3 inh,CendR NRP1 mod,PLC-gamma1 inh,DDE Tn6 FP inh,KLK7 act conf,EDANS-DABCYL int,others
CC(C)(C)c1cc(C(=O)N/N=C/c2ccccc2O)n(-c2ccccc2)n1,-1,-7,-7,15,-9,-5,·,·,
CCOc1ccc2nc3sc(C(=O)N4CCOCC4)c(N)c3cc2c1,13*,-1,-248,-10,-165,5,8,6.6*,
COC(=O)c1ccc(C(=O)OC)c(NS(C)(=O)=O)c1,28*,5,-45,-18,-29,3,21*,21*,
CNc1ccc(-c2cccc(CO)c2)cn1,20*,3,-449,-9,-364,0,24*,16*,K7 EDANS ctr=>70
COC(=O)[C@]12C[C@H](CC(=O)N3CCCCC3)C(=O)N(CCc3ccc(OC)c(OC)c3)C1=C[C@H](C1CCCC1)O[C@@H]2C,1,2,6,·,0,-5,·,·,
Cc1c(C)c2c(OCC(=O)N3CCC(O)CC3)cc3c(c2oc1=O)CCC(C)(C)O3,42*,0,i,-18,i,10,69*,73*,
COc1ccc(C(=O)C2(C(=O)Nc3cc(C)cc(C)c3)CC(c3ccccc3C(F)(F)F)=NO2)cc1 (stereo unspecified),-1,11,-4,·,0,3,·,·,
CN(C)C(=O)c1cccc(-c2cnc3cccnn23)c1,45*,0,i,14,i,-1,59*,59*,
O=C(CSc1nc2ccccc2n1Cc1ccccc1Cl)NN=C/C(Br)=C/c1ccccc1,-1,-4,-1,·,-1,-8,·,·,
NC(N)=N/N=C(\N=Nc1ccccc1)c1cccc2cccnc12,0,-6,0,-10,5,4,·,·,
Cc1sc2ncn(CC(=O)N3CCCC(C)C3)c(=O)c2c1S(=O)(=O)N1CCCCC1 (stereo unspecified),1,0,-8,8,0,-6,·,·,
C=C(C)Cn1c2ccc(NC(=O)NCC)cc2c(=O)n1C,39*,4,i,2,i,3,53*,58*,
Cc1ccc(-n2c(C)cc(C(=O)Cn3nc(C(=O)O)c4ccccc4c3=O)c2C)cc1,0,-6,-6,-14,-2,-4,·,·,
COc1ccc(C2C(C(=O)Nc3cc(OC)c(OC)c(OC)c3)CCC(=O)N2c2ccc(OC)cc2)cc1 (stereo unspecified),0,2,-2,·,-1,-4,·,·,
COc1cc2ccc(=O)oc2c(O[C@@H]2O[C@H](CO)[C@@H](O)[C@H](O)[C@H]2O)c1O,68*,5,i,-3,i,8,69*,67*,
O=C(NC1CCCCN(Cc2cccc(C(F)(F)F)c2)C1=O)c1ccc(F)c(F)c1 (stereo unspecified),0,-4,0,·,1,-1,·,·,
O=c1[nH]cnc2nc(-c3ccccc3)c(-c3ccccc3)nc12,29*,-5,-445,9,-353,9,29*,30*,
Cc1ccc(SCC(=O)OCC(=O)N(CC(C)C)C2CCS(=O)(=O)C2)cc1C (stereo unspecified),0,1,-7,11,-2,11,·,·,
COc1ccc(OC)c(C2C3=C(CC(C)(C)CC3=O)Nc3nnnn32)c1 (stereo unspecified),-3,2,-3,-5,0,-5,·,·,
COc1cccc2[nH]c3c(N4CCC(C(N)=O)CC4)ncnc3c12,25*,-2,-486,-1,-456,7,47*,43*,
CC(C)Nc1nc(-c2ccccc2CO)c2sccc2n1,22*,5,-479,-15,-361,5,17*,11*,K7 EDANS ctr=>70
Cn1c(=O)c2cc(NC(=S)NC3CC3)ccc2n1Cc1ccccc1,16*,-3,-297,-7,-214,-3,10,14*,
COC(=O)c1ccc(N2CCN(C)CC2)c(NC(=O)c2cccnc2)c1,-1,4,3,-6,3,-1,·,·,
CCCNC(=O)COC(=O)c1cc2c(=O)n3ccccc3nc2s1,20*,4,-351,-3,-293,-6,73*,86*,
COC(=O)[C@]12C[C@H](CC(=O)NCCC(C)C)C(=O)N(Cc3ccc(Cl)cc3Cl)C1=C[C@H](COCc1ccccc1)O[C@@H]2C,0,-6,4,·,1,-4,·,·,
SMILES,proKLK7 act,Tn7 DDE FP,PLCb3 inh,CendR NRP1 mod,PLC-gamma1 inh,DDE Tn6 FP inh,KLK7 act conf,EDANS-DABCYL int,others
COc1cc(Cn2c3ccc(NC(=O)CCc4cccnc4)cc3c(=O)n2C)ccc1F,16*,5,-344,-17,-265,-5,7,7.6*,
COc1ccc(-n2nc(N)c(C(N)=O)n2)cc1,26*,-2,i,10,i,-3,23*,21*,
O=C(Nc1ccccc1N1CCCC1)c1cc(Cl)ccc1Cl,-1,0,3,-3,1,5,·,·,
CCC(=O)N1CCc2cc(-c3csc(NC(=O)c4ccco4)n3)ccc21,98*,-4,-30,-4,-16,-2,22*,16*,K7 EDANS ctr=i
COc1ccccc1C1C=C(c2ccc(C)cc2)Nc2nnnn21 (stereo unspecified),19*,2,i,-8,i,2,22*,17*,K7 EDANS ctr=i
COc1ccc(NC(C)=O)cc1NC(C)c1nc2sc(C)c(C)c2c(=O)[nH]1 (stereo unspecified),16*,-7,-78,-7,-62,-9,9,9.3*,
C=CCNC(=O)CN(C(=O)Cc1ccc(Cl)nc1)c1cccc(Br)c1,0,-5,-1,·,1,5,·,·,
CS(=O)(=O)N1CCN=C1SCc1ccc(Br)cc1,0,-3,-6,-5,3,0,·,·,
O=C(Nc1ncc2c(n1)-c1ccccc1OC2)c1ccc(F)cc1,32*,5,-124,-2,-80,4,15*,12*,K7 EDANS ctr=i
Cc1sc(-c2ccccn2)nc1OC(=O)c1ccc(F)cc1F,14*,2,-93,-4,-75,5,23*,23*,
COc1ccc(C(C(=O)NC2CCCCC2)N(C(=O)c2ccco2)c2ccccc2OC)cc1 (stereo unspecified),0,1,-1,9,1,6,·,·,
CCN(CC)C(=O)c1ccc2c(c1)nnn2C,16*,-2,1,4,-1,-4,0,0,
COc1ccc(-c2cc3nc(CCl)[nH]c(=O)c3s2)cc1,19*,-5,-173,-40,-106,-6,3,4,
CCn1cc(CNC(=O)CSc2nc(-c3ccc(OC)c(OC)c3)cc(C(F)(F)F)n2)c(C)n1,21*,-2,i,-2,i,9,4,8.2*,
O=C(Nc1cccnc1)C1CCCN(S(=O)(=O)c2ccccc2)C1 (stereo unspecified),0,-3,3,20,2,1,·,·,
COc1ccc(CN2C3=NC(c4ccccc4)CC(=O)N3/C(=C\c3ccccc3)C2c2ccccc2)c(OC)c1 (stereo unspecified),·,2,-3,·,-2,-5,·,·,
COc1ccc(CCNC(=O)Nc2ccc3c(c2)c(=O)n(C)n3Cc2ccc(Cl)cc2)cc1OC,-9,-10,-405,-3,-308,5,·,·,

# Screening results from PubChem BioAssay.
